Results from paper PMC5407101 (Pharmacognosy Magazine, 2017).

Legend:
Format in all cases: in vitro ADME
[1] = tested on: UDP-glucuronosyltransferases (UGTs) in rat liver microsomes; experiment: Inhibition of 4-MU glucuronidation assay in RLM; details: for fold more potent inhibition of 4-MU glucuronidation with RLM than with RKM: ratio of IC50 RKM/RLM
[2] = tested on: UDP-glucuronosyltransferases (UGTs) in rat kidneys microsomes; experiment: Kinetic analysis for p-NP glucuronidation in RKM
Method in brief: (§1)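 RLM or RKM (5 mg mL–1) was pre-treated on ice for 5 min with Triton X-100 (0.25 v/v % RLM; 0.125 v/v % RKM). Incubation was in Tris-HCl pH 7.4 with MgCl2, at seven p-NP levels (0-3,000 µM), started with UDPGA, 37°C for 30 min. The reaction was stopped with TCA and alkalinised with NaOH, and read at 405 nm. Glucuronidated p-NP was taken as blank minus unreacted, per protein and time. Km and Vmax came from a Michaelis-Menten fit.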

[3] = tested on: UDP-glucuronosyltransferases (UGTs) in rat liver microsomes; experiment: Kinetic analysis for p-NP glucuronidation in RLM
Method in brief: as §1

[4] = tested on: UDP-glucuronosyltransferases (UGTs) in rat kidneys microsomes; experiment: Kinetic analysis for 4-MU glucuronidation in RKM
Method in brief: (§2)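 Microsomes from livers or kidneys of untreated male Sprague-Dawley rats. Protein was 0.1 mg mL–1 (RLM) or 0.125 mg mL–1 (RKM), pre-treated on ice for 5 min with Triton X-100 (0.1 μL mg–1 RLM; 0.2 μL mg–1 RKM), in Tris-HCl pH 7.4 with MgCl2. 4-MU ranged 0-10 mM. After 5 min at 37°C, UDPGA started the 15-min reaction, stopped with TCA. 4-MUG was measured by C18 HPLC-UV at 316 nm. Km and Vmax came from a Michaelis-Menten fit.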

[5] = tested on: UDP-glucuronosyltransferases (UGTs) in rat liver microsomes; experiment: Kinetic analysis for 4-MU glucuronidation in RLM
Method in brief: as §2

[6] = read-out: Km of p-NP glucuronidation, Michaelis-Menten

## COc1cc(C=O)ccc1O [Vanillin]
[1]
  fold more potent inhibition of 4-MU glucuronidation with RLM than with RKM: 2.6 fold

## O=[N+]([O-])c1ccc(O)cc1 [p-NP, p-nitrophenol]
[2]; Michaelis-Menten
  Vmax of p-NP glucuronidation: 9.320 ± 1.11 nmol min^–1 mg^–1
[2]; [6]
  Km: 857 ± 68.3 µM
[3]; Michaelis-Menten
  Vmax of p-NP glucuronidation: 43.04 ± 1.64 nmol min^–1 mg^–1
[3]; [6]
  Km: 860 ± 86.8 µM

## COc1cc(C=O)cc(OC)c1O [Syringaldehyde]
[1]; RLM
  fold higher IC50 in comparison with vanillin, 4-MU UGT inhibition: 120 fold
[1]
  fold more potent inhibition of 4-MU glucuronidation with RLM than with RKM: 1.2 fold

## Cc1cc(=O)oc2cc(O)ccc12 [4-MU, 4-methylumbelliferone]
[4]; Michaelis-Menten
  Vmax of 4-MU glucuronidation: 12.01 ± 0.12 nmol min^–1 mg^–1
[4]; read-out: Km of 4-MU glucuronidation, Michaelis-Menten
  Km: 101 ± 6 µM
[5]; Michaelis-Menten, no inhibitor
  Vmax of 4-MU glucuronidation: 27.87 ± 1.08 nmol min^–1 mg^–1
[5]; read-out: Km of 4-MU glucuronidation, Michaelis-Menten, no inhibitor
  Km: 104 ± 20 µM
